Compound activity: PubChem BioAssay, The Scripps Research Institute Molecular Screening Center
TRPML3 ag – agonists of human TRPML3 channel. activation, % at 3 µM. Q8TDD5. HEK293 TRPML3-YFP, Fluo-8 calcium fluorescence; 100% = the carbachol control signal. 0.29% of 220,000 active;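 active = activation above its plate's cutoff, the mean activation of the plate's test wells plus 3 SD, cut at about 12% in these data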;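 note: 0% = DMSO only wells and 100% = carbachol wells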
Target sequence (Q8TDD5 whole entry, looked up): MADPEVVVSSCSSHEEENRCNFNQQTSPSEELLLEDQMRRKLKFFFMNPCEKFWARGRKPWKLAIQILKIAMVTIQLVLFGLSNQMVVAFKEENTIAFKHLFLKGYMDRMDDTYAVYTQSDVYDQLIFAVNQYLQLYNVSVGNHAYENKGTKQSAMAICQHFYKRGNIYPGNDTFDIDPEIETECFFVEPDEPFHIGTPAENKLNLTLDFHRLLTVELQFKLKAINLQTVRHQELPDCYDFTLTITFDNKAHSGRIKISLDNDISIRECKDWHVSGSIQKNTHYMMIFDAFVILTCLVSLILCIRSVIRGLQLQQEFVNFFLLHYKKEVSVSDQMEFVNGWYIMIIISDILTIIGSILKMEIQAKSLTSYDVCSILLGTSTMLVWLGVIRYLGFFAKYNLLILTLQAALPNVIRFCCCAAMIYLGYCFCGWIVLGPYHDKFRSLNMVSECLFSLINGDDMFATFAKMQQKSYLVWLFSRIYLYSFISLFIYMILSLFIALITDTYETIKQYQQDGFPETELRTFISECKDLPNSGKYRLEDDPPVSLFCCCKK
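Material: TRPML3-YFP stable HEK293 cells | Dosing: One concentration, 3 µM nominal, 0.3% DMSO | Timing: 125 s total fluorescence read per well | Technique: Fluo-8 calcium dye fluorescence, ex 470-495, em 515-575 nm | Measure: Percent activation from peak-to-basal fluorescence ratio, scaled between DMSO and carbachol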
OXTR potentiator – human OXTR potentiation; P30559; CHO-OTR cells, Fluo-8 calcium fluorescence, potentiator mode; 0% = oxytocin EC15, 100% = EC100; activation, % at 3 µM; 0.061% of 320,000 active; AID 2445;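 active = activation above that plate's cutoff, the mean activation of tested compounds plus 3 SD, cut at about 6.6% in these data, passing the limit was not always enough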;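 note: 100% uses oxytocin at 75 nM as the full agonist control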
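System: human OTR in CHO cells / Also added: sub-maximal oxytocin, roughly EC15 / Control set: EC15 oxytocin low, 75 nM oxytocin high / Schedule: 6 min compound pre-incubation at room temperature, 100 s kinetic read / Compound: single-point 3.0 µM / Replication: singlicate / Technique: Fluo-8 calcium dye fluorescence / Read-out basis: % activation of max/min ratio relative to oxytocin controls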
V1aR counter – counter-screen for oxytocin receptor agonists: human V1a receptor agonists. P37288. AID 2797. CHO-V1R cells, Fluo-8 calcium fluorescence, agonist mode; 0% DMSO, 100% 3 nM vasopressin. activation, % at 3 µM. 0.25% of 320,000 active;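 active = activation above the mean activation of all tested compounds plus 3 SD, per screening run, cut at about 20% in these data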;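 note: signal is peak over basal fluorescence ratio across a 100 second FLIPR read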
OXTR ag – human OXTR agonism; P30559; CHO-OTR cells, Fluo-8 calcium fluorescence; normalized: DMSO 0%, oxytocin 100%; activation, % at 3 µM; 0.32% of 320,000 active; AID 2435;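 active = activation above the mean of all tested compounds plus 3 SD, cutoff set per screening run, cut at about 20% in these data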;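 note: peak over basal fluorescence ratio from a 100 s FLIPR kinetic read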
TRPN1 ag – activates the zebrafish TRPN1 channel. HEK293 zebrafish TRPN1-YFP, Fluo-8 calcium fluorescence; 100% = response to 87 µM carbachol. activation, % at 3 µM. 0.18% of 220,000 active. AID 1424;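 active = activation above its plate's cutoff, the mean activation of test wells on that plate plus 3 SD, cut at about 19% in these data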;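 note: 0% = DMSO alone and 100% = 87 µM carbachol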
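Control set: carbachol 87 µM as high control, DMSO as low control; system: HEK293 stable line with zebrafish TRPN1-YFP; read-out: % activation versus carbachol response; detection: intracellular calcium fluorescence with Fluo-8; doses: single test compound dose, 3 µM nominal, 0.3% DMSO; schedule: dye 1 h 37 °C plus 30 min RT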
OXTR ag confirm – human OXTR agonism, confirmation. 20% of 390 active. activation, % at 3 µM. shares compounds with OXTR ag. AID 434963. CHO-OTR cells, Fluo-8 calcium fluorescence, agonist;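 active = mean activation above about 20% derived from the earlier single-dose screen, limit read from the data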;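 note: peak over minimum fluorescence ratio per well during a 100 second FLIPR read; 0% = DMSO alone and 100% = oxytocin high control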
V1R ag counter 3x – counter-screen for oxytocin receptor agonists: V1a receptor agonists; shares compounds with OXTR ag; activation, % at 3 µM; CHO-V1R cells, Fluo-8 calcium fluorescence, agonist; 10% of 390 active;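 active = mean activation over triplicate exceeds the hit threshold set in the earlier primary screen, cut at about 20% in these data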;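 note: peak over basal fluorescence ratio within a 100 second read; 0% = DMSO alone and 100% = 3 nM vasopressin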
OXTR pot confirm – human OXTR potentiation, confirmation | 180 tested, under 10 active | activation, % at 3 µM | shares compounds with OXTR potentiator | CHO-OTR cells, Fluo-8 calcium fluorescence; scaled from low-dose to maximal oxytocin | AID 434985;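 active = mean percent activation over triplicates above a cutoff set from solvent-only control plates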;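 note: compounds tested in the presence of an EC15 dose of oxytocin; 0% = EC15 oxytocin with DMSO and 100% = EC100 oxytocin with DMSO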
* marks the source's active call; other numbers are inactive results; ! = not confirmed by another sample. Most compounds without a hit are left out; they make up all but 0.59% or so of the library.

Results for CCOc1ccc(C(=O)N2CCc3ccccc32)cc1 ?
OXTR potentiator: 12.2*; V1aR counter: -0.6; OXTR ag: -1.5; OXTR pot confirm: -0.4

Results for Cc1cc(C(=O)N2CCN(CCc3ccccc3)CC2)no1 ?
TRPML3 ag: 0.4; OXTR potentiator: 10.3*; V1aR counter: -0.5; OXTR ag: 1.0; TRPN1 ag: 0.3; OXTR pot confirm: -2.5

How did C/C(=N/NC(=O)CNC(=O)c1ccccn1)c1cccc([N+](=O)[O-])c1 do in these assays?
TRPML3 ag: 0.7; OXTR potentiator: 11.8*; V1aR counter: 1.2; OXTR ag: 1.1; TRPN1 ag: 0.4; OXTR pot confirm: -2.9

What do the screens show for `O=C(Nc1ncc([N+](=O)[O-])s1)c1cccs1`?
OXTR potentiator: -21.9; V1aR counter: 12.5; OXTR ag: 20.7*!; OXTR ag confirm: 9.5; V1R ag counter 3x: 11.5

How did Cc1[nH]c2ccccc2c1C=NNC(=O)c1cc(-c2cccnc2)nc2ccccc12 do in these assays?
OXTR potentiator: -4.9; V1aR counter: 0.9; OXTR ag: 0.2

What do the screens show for `CNC(=O)c1[nH]cnc1C(=O)Nc1cccc(OC)c1`?
TRPML3 ag: 0.5; OXTR potentiator: -18.4; V1aR counter: 0.5; OXTR ag: 31.7*; TRPN1 ag: -0.7; OXTR ag confirm: -0.8; V1R ag counter 3x: 0.0

Results for Cc1ccc(-c2c(C(=O)N/N=C/c3cccs3)nnn2-c2nonc2N)cc1 ?
OXTR potentiator: -9.5; V1aR counter: 16.7; OXTR ag: 17.8

Results for COc1cc(CNCCc2c[nH]c3ccccc23)ccc1OCc1ccc(F)cc1 ?
TRPML3 ag: 3.4; OXTR potentiator: -8.4; V1aR counter: 11.5; OXTR ag: 21.5*; TRPN1 ag: 3.6; OXTR ag confirm: 18.0; V1R ag counter 3x: 7.7

What do the screens show for `CCSc1nsc(NC(=O)Nc2cccc(F)c2)n1`?
OXTR potentiator: -26.4; V1aR counter: 15.7; OXTR ag: 19.8*; OXTR ag confirm: 12.4; V1R ag counter 3x: 13.2

How did COC(=O)C1CC(Cl)CN1c1ncc(C(F)(F)F)cc1Cl (stereo not drawn) do in these assays?
TRPML3 ag: 0.1; OXTR potentiator: 16.1*; V1aR counter: -1.1; OXTR ag: -2.6; TRPN1 ag: -0.9; OXTR pot confirm: -2.0

What do the screens show for `CC1(C)C[C@H]2C3=CCC4[C@@]5(C)CC[C@H](O[C@@H]6O[C@H](C(=O)O)[C@@H](O)[C@H](O)[C@H]6O)[C@@](C)(CO)C5CC[C@@]4(C)[C@]3(C)C[C@H](O)[C@@]2(CO)[C@@H](O)[C@@H]1O` (stereo partly drawn)?
OXTR potentiator: 3.4; V1aR counter: 1.2; OXTR ag: 1.5

How did COc1ccc2c(C(=O)c3ccc(C)cc3)n(CCCC(N)=O)[n+]([O-])c2c1 do in these assays?
OXTR potentiator: -2.9; V1aR counter: -0.6; OXTR ag: 0.2

How did CC(Oc1cccc(Cl)c1)C(=O)Nc1ccc(S(=O)(=O)N(C)C2CCN(C)CC2)cc1 (stereo not drawn) do in these assays?
OXTR potentiator: -11.9; V1aR counter: 15.1; OXTR ag: 22.1*; OXTR ag confirm: 19.2; V1R ag counter 3x: 14.2

How did CCOc1cccc(-c2c(C(=O)N/N=C/c3sccc3C)nnn2-c2nonc2N)c1 do in these assays?
OXTR potentiator: -0.9; V1aR counter: 1.1; OXTR ag: 2.3

Results for CCOc1ccc(-c2c(C(=O)N/N=C/c3ccc(C)cc3)nnn2-c2nonc2N)cc1 ?
TRPML3 ag: 5.6; OXTR potentiator: 9.1; V1aR counter: 15.4; OXTR ag: 15.8; TRPN1 ag: 2.4

Results for Cc1ccc(-c2noc(CCC(=O)NCCc3ccccc3Cl)n2)cc1 ?
TRPML3 ag: 0.3; OXTR potentiator: -16.2; V1aR counter: 5.4; OXTR ag: 19.9*; TRPN1 ag: 0.2; OXTR ag confirm: -0.8; V1R ag counter 3x: 0.1

What do the screens show for `Cc1cc([N+](=O)[O-])ccc1NC(=O)c1cc2ccccc2o1`?
OXTR potentiator: -6.9; V1aR counter: 0.7; OXTR ag: -2.6

How did Cn1nc(C(=O)N2CCN(c3ccc([N+](=O)[O-])cc3)CC2)c2c1-c1ccccc1S(=O)(=O)C2 do in these assays?
OXTR potentiator: -2.1; V1aR counter: 0.3; OXTR ag: 0.9

How did C=CCN1C(=O)C2C(C(=O)NC3CCCC3)C3(C)C=CC2(O3)C1C(=O)NC1CCCC1 (stereo not drawn) do in these assays?
OXTR potentiator: 0.9; V1aR counter: 0.3; OXTR ag: 0.4

What do the screens show for `CN(C(=O)COn1nnc2ccc(Cl)cc21)C1CCS(=O)(=O)C1` (stereo not drawn)?
OXTR potentiator: -4.8; V1aR counter: 0.3; OXTR ag: 1.7

How did Cc1ccc(N(CC(=O)NC(C)C)C(=O)CCC(=O)Nc2nccs2)cc1C do in these assays?
OXTR potentiator: -6.3; V1aR counter: 2.3; OXTR ag: -0.6

How did CCCCN1C(=O)/C(=C/C=C2\Oc3ccccc3N2CC)SC1=S do in these assays?
TRPML3 ag: 2.9; TRPN1 ag: 8.6

How did COCCCNC(=O)COc1cc2c(c3oc(=O)c(C)c(C)c13)CCC(C)(C)O2 do in these assays?
OXTR potentiator: -7.4; V1aR counter: -1.0; OXTR ag: -1.0

How did Cc1ccc(C)c(OCCC(=O)OCC(=O)NC(=O)NC2CCCC2)c1 do in these assays?
OXTR potentiator: -17.8; V1aR counter: -0.5; OXTR ag: -1.6

How did COc1cccc(NC(=O)Nc2nc(SC(C)(C)C)ns2)c1 do in these assays?
OXTR potentiator: -25.8; V1aR counter: 18.2; OXTR ag: 23.4*; OXTR ag confirm: 13.1; V1R ag counter 3x: 11.0

What do the screens show for `O=C(CN1C(=O)NC2(CCCCC2)C1=O)N1CCN(S(=O)(=O)c2cccc(F)c2)CC1`?
OXTR potentiator: 0.1; V1aR counter: 0.3; OXTR ag: -0.5

How did CC[n+]1c(/C=C/C=C/N(C(C)=O)c2ccccc2)sc2cc(OC)ccc21 do in these assays?
TRPML3 ag: 2.2; OXTR potentiator: -10.7; V1aR counter: 12.6; OXTR ag: 29.1*; TRPN1 ag: 10.0; OXTR ag confirm: 69.0*; V1R ag counter 3x: 90.5*
